In ChEMBL document CHEMBL1949649, “5-sulfonyl-benzimidazoles as selective CB2 agonists-part 2” (Bioorg Med Chem Lett, 2012):

How the values were obtained:
Cannabinoid receptor 2 = Cannabinoid receptor 2 (Homo sapiens, UniProt P34972); experiment: Agonist activity at human CB2 receptor; assay type: functional
[1] = Drug metabolism in human liver microsomes after 15 mins; assay type: ADME, Microsome; details: read-out: Drug metabolism
Cannabinoid receptor 1 = Cannabinoid receptor 1 (Homo sapiens, UniProt P21554); experiment: Agonist activity at human CB1 receptor; assay type: functional
[2] = Kinetic solubility of the compound at pH 7.4; assay type: physicochemical; details: buffer, read-out: Kinetic_solubility
Rattus norvegicus [3] = experiment: Toxicity in rat chronic constriction injury-induced neuropathic pain model assessed as tolerance at 40 mg/kg/day, sc after 5 to 8 days; assay type: organism-based; parameters: route subcutaneous; details: in vivo
In short: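 Chronic constriction injury of rats (n = 7 per group); daily subcutaneous dosing over repeated days, with morphine as comparator. Cold allodynia read as lifting on a cold plate at 0 °C for 4 min.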

Rattus norvegicus [4] = experiment: Toxicity in rat assessed as decrease in body temperature at 10 mg/kg, ip by modified tetrad test; assay type: organism-based; parameters: dose 10 mg/kg, route intraperitoneal; details: in vivo

Chain of Cannabinoid receptor 1 (P21554 whole entry): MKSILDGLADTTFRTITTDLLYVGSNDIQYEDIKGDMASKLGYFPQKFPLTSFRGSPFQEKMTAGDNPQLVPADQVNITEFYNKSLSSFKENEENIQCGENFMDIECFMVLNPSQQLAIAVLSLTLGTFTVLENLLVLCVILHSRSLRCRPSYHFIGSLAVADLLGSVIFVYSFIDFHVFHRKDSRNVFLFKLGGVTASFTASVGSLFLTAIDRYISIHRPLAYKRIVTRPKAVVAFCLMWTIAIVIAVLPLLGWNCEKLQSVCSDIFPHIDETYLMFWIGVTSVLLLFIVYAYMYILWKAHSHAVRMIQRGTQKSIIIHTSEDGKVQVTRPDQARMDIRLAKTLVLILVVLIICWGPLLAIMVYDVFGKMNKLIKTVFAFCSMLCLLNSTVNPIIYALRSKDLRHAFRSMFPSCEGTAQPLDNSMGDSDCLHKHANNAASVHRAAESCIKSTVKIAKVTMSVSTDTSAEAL
Chain of Cannabinoid receptor 2 (P34972 whole entry): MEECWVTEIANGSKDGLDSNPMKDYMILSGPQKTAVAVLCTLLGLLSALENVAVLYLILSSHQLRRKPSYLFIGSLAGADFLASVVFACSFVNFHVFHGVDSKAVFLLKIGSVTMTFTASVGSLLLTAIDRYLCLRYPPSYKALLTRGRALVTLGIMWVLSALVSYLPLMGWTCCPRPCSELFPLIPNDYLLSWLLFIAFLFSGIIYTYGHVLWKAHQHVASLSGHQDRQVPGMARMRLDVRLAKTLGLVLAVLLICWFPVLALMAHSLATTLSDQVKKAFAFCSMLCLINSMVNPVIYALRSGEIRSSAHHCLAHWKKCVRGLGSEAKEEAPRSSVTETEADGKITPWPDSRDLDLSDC

SMILES | EC50 (Cannabinoid receptor 2) [nM] | metabolised at 0.25 h [1] [%] | EC50 (Cannabinoid receptor 1) [nM] | other results
COCCOc1cc(S(=O)(=O)c2ccc3c(c2)nc(C(C)(C)C)n3CC2CCOCC2)ccn1 | 1.3 | 53 | – | –
CC(=O)NCCc1cc(S(=O)(=O)c2ccc3c(c2)nc(C(C)(C)C)n3CC2CCOCC2)ccn1 | – | 44 | – | –
CC(C)(C)c1nc2cc(S(=O)(=O)CCCC(F)(F)F)ccc2n1CC1CCNCC1 | 240 | – | > 10000 | –
CCOc1cc(S(=O)(=O)c2ccc3c(c2)nc(C(C)(C)C)n3CC2CCOCC2)ccn1 | – | 48 | 1280 | solubility kinetic [2]: < 1 µM
CC(=O)N1CCC(Cn2c(C(C)(C)C)nc3cc(S(=O)(=O)CCCO)ccc32)CC1 | – | – | > 10000 | –
COCCCNc1cc(S(=O)(=O)c2ccc3c(c2)nc(C(C)(C)C)n3CC2CCOCC2)ccn1 | 0.8 | 99 | – | –
CCC(=O)N1CCC(Cn2c(C(C)(C)C)nc3cc(S(=O)(=O)CCCC(F)(F)F)ccc32)CC1 | – | 4 | > 10000 | –
CCS(=O)(=O)c1ccc2c(c1)nc(C(C)(C)C)n2CC1CCN(C=O)CC1 | 23 | 7 | > 10000 | –
CC(C)(C)c1nc2cc(S(=O)(=O)CC3CC3)ccc2n1CC1CCN(C=O)CC1 | – | 16 | 2510 | –
CN1CC[C@]23c4c5ccc(O)c4O[C@H]2[C@@H](O)C=C[C@H]3[C@H]1C5 [MORPHINE] | – | – | – | Activity (Rattus norvegicus [3]): Non-toxic
COC(=O)N1CCC(Cn2c(C(C)(C)C)nc3cc(S(=O)(=O)CCCC(F)(F)F)ccc32)CC1 | – | 54 | > 10000 | –
COCCS(=O)(=O)c1ccc2c(c1)nc(C(C)(C)C)n2CC1CCN(C(C)=O)CC1 | – | – | > 10000 | –
CC(=O)N1CCC(Cn2c(C(C)(C)C)nc3cc(S(=O)(=O)c4ccc(F)cc4)ccc32)CC1 | 2.9 | 8 | > 10000 | Activity (Rattus norvegicus [4]): Toxic
CC(C)(C)c1nc2cc(S(=O)(=O)c3ccnc(OCCCO)c3)ccc2n1CC1CCOCC1 | 1.2 | 40 | – | –
CC(=O)N1CCC(Cn2c(C(C)(C)C)nc3cc(S(=O)(=O)C4CCCC4)ccc32)CC1 | – | 87 | > 10000 | –
